From ChEMBL document CHEMBL1145532, “Role of peptide hydrophobicity in the mechanism of action of alpha-helical antimicrobial peptides” (Antimicrob Agents Chemother, 2007)
Converted amounts (≈) assume the structure as drawn.

How the values were obtained:
[1] = Toxicity against human erythrocytes assessed as hemolysis after 18 hrs; type: cell-based; conditions: erythrocyte
Method in brief: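 Unlysed cells were removed by centrifugation (800 x g), and hemoglobin release was read at 570 nm. The MHC is the maximal concentration causing no hemolysis. Control was 1% erythrocytes without peptide.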

Pseudomonas aeruginosa [2] = experiment: Antimicrobial activity against Pseudomonas aeruginosa PA14; type: functional
Method in brief: (§1)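 Microtiter broth dilution in brain heart infusion (BHI). Cells were grown overnight at 37°C in BHI broth and diluted in the same medium. Serial peptide dilutions were inoculated to a final 5 x 10^5 CFU/ml and incubated at 37°C for 24 h. The MIC is the lowest peptide concentration that inhibited growth.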

[3] = Toxicity against human erythrocytes assessed as increase in hemolytic activity after 18 hrs relative to V13KL peptide; type: cell-based; conditions: erythrocyte
Pseudomonas aeruginosa [4] = experiment: Antimicrobial activity against Pseudomonas aeruginosa CP204; type: functional; method in brief: as §1
Pseudomonas aeruginosa [5] = experiment: Antimicrobial activity against Pseudomonas aeruginosa PAK; type: functional; method in brief: as §1
Pseudomonas aeruginosa [6] = experiment: Antimicrobial activity against Pseudomonas aeruginosa WR5; type: functional; method in brief: as §1
Pseudomonas aeruginosa [7] = experiment: Antimicrobial activity against Pseudomonas aeruginosa M2; type: functional; method in brief: as §1
Pseudomonas aeruginosa [8] = experiment: Antimicrobial activity against Pseudomonas aeruginosa PAO1; type: functional; method in brief: as §1
[9] = Toxicity against human erythrocytes assessed as hemolysis at 500 ug/ml after 18 hrs; conditions: erythrocyte

Compound	Maximal concentration causing no hemolysis (MHC) [1]	MIC (Pseudomonas aeruginosa [2])	Activity [3]	MIC (Pseudomonas aeruginosa [4])	MIC (Pseudomonas aeruginosa [5])	MIC (Pseudomonas aeruginosa [6])	MIC (Pseudomonas aeruginosa [7])	MIC (Pseudomonas aeruginosa [8])	Activity [9]
CC[C@H](C)[C@H](NC(=O)[C@H](CC(C)C)NC(=O)[C@H](CCCCN)NC(=O)[C@H](CC(C)C)NC(=O)[C@H](C)NC(=O)[C@@H](NC(=O)[C@H](Cc1c[nH]cn1)NC(=O)[C@H](CC(C)C)NC(=O)[C@@H](NC(=O)[C@@H](NC(=O)[C@H](CCCCN)NC(=O)[C@H](CCCCN)NC(=O)[C@H](CC(C)C)NC(=O)[C@H](CO)NC(=O)[C@H](CCCCN)NC(=O)[C@H](Cc1ccccc1)NC(=O)[C@@H](NC(=O)[C@H](CCCCN)NC(=O)[C@H](CC(C)C)NC(=O)[C@H](Cc1ccccc1)NC(=O)[C@H](CO)NC(=O)[C@H](CCCCN)NC(=O)[C@H](Cc1c[nH]c2ccccc12)NC(=O)[C@H](CCCCN)NC(C)=O)[C@@H](C)O)[C@@H](C)O)C(C)C)[C@@H](C)O)C(=O)N[C@@H](CO)C(=O)N[C@@H](CO)C(N)=O	15.6 µg/mL	62.5 µg/mL (≈ 20.3 µM)	16	7.8 µg/mL (≈ 2.54 µM)	15.6 µg/mL (≈ 5.07 µM)	250 µg/mL (≈ 81.3 µM)	31.3 µg/mL (≈ 10.2 µM)	15.6 µg/mL (≈ 5.07 µM)	–
CC[C@H](C)[C@H](NC(=O)[C@H](C)NC(=O)[C@H](CCCCN)NC(=O)[C@H](CC(C)C)NC(=O)[C@H](C)NC(=O)[C@@H](NC(=O)[C@H](Cc1cnc[nH]1)NC(=O)[C@H](CC(C)C)NC(=O)[C@@H](NC(=O)[C@@H](NC(=O)[C@H](CCCCN)NC(=O)[C@H](CCCCN)NC(=O)[C@H](C)NC(=O)[C@H](CO)NC(=O)[C@H](CCCCN)NC(=O)[C@H](Cc1ccccc1)NC(=O)[C@@H](NC(=O)[C@H](CCCCN)NC(=O)[C@H](CC(C)C)NC(=O)[C@H](Cc1ccccc1)NC(=O)[C@H](CO)NC(=O)[C@H](CCCCN)NC(=O)[C@H](Cc1c[nH]c2ccccc12)NC(=O)[C@H](CCCCN)NC(C)=O)[C@@H](C)O)[C@@H](C)O)C(C)C)[C@@H](C)O)C(=O)N[C@@H](CO)C(=O)N[C@@H](CO)C(N)=O	250 µg/mL	62.5 µg/mL (≈ 20.9 µM)	1	7.8 µg/mL (≈ 2.61 µM)	125 µg/mL (≈ 41.8 µM)	250 µg/mL (≈ 83.6 µM)	31.3 µg/mL (≈ 10.5 µM)	31.3 µg/mL (≈ 10.5 µM)	Non-toxic
CC[C@H](C)[C@H](NC(=O)[C@H](C)NC(=O)[C@H](CCCCN)NC(=O)[C@H](CC(C)C)NC(=O)[C@H](C)NC(=O)[C@@H](NC(=O)[C@H](Cc1c[nH]cn1)NC(=O)[C@H](CC(C)C)NC(=O)[C@@H](NC(=O)[C@@H](NC(=O)[C@H](CCCCN)NC(=O)[C@H](CCCCN)NC(=O)[C@H](CC(C)C)NC(=O)[C@H](CO)NC(=O)[C@H](CCCCN)NC(=O)[C@H](Cc1ccccc1)NC(=O)[C@@H](NC(=O)[C@H](CCCCN)NC(=O)[C@H](CC(C)C)NC(=O)[C@H](Cc1ccccc1)NC(=O)[C@H](CO)NC(=O)[C@H](CCCCN)NC(=O)[C@H](Cc1c[nH]c2ccccc12)NC(=O)[C@H](CCCCN)NC(C)=O)[C@@H](C)O)[C@@H](C)O)C(C)C)[C@@H](C)O)C(=O)N[C@@H](CO)C(=O)N[C@@H](CO)C(N)=O	31.3 µg/mL	31.3 µg/mL (≈ 10.3 µM)	8	15.6 µg/mL (≈ 5.14 µM)	31.3 µg/mL (≈ 10.3 µM)	62.5 µg/mL (≈ 20.6 µM)	15.6 µg/mL (≈ 5.14 µM)	15.6 µg/mL (≈ 5.14 µM)	–
Ac-KWKSFAKTFKSAKKTVLHTAAKAISS-NH2	1000 µg/mL	> 500 µg/mL	0.3	> 500 µg/mL	> 500 µg/mL	> 500 µg/mL	> 500 µg/mL	500 µg/mL	–
Ac-KWKSFAKTFKSAKKTVLHTALKAISS-NH2 [listing 1 of 2 here]	1000 µg/mL	–	0.3	–	–	–	–	–	–
Ac-KWKSFAKTFKSAKKTVLHTALKAISS-NH2 [listing 2 of 2 here]	–	500 µg/mL	–	125 µg/mL	250 µg/mL	250 µg/mL	250 µg/mL	125 µg/mL	–
Ac-KWKSFLKTFKSAKKTVLHTALKLISS-NH2 [listing 1 of 2 here]	62.5 µg/mL	–	4	–	–	–	–	–	–
Ac-KWKSFLKTFKSAKKTVLHTALKLISS-NH2 [listing 2 of 2 here]	–	31.3 µg/mL	–	15.6 µg/mL	62.5 µg/mL	62.5 µg/mL	31.3 µg/mL	31.3 µg/mL	–
